Results from ChEMBL document CHEMBL4261549 (Medchemcomm, 2017).
Activity calls are given as the source filed them. The calls are words filed in the database; no cut-off is given here.

Assays:
MCF7 = test: Antiproliferative activity against human MCF7 cells after 48 hrs by MTT assay; format: functional, cell-based; conditions: MCF7, 48 h
In short: (§1)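 MTT dye-uptake viability assay; cells seeded at 2.5 × 10^3 per well, grown in RPMI 1640/DMEM with 10% FBS and penicillin/streptomycin at 37 °C, 5% CO2. Exposure to compounds for 48 h over 100 nM to 100 μM. IC50 versus untreated control, given as mean ± SD of three independent experiments.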

PC-3 [1] = test: Antiproliferative activity against human PC3 cells after 48 hrs by MTT assay; format: functional, cell-based; conditions: PC-3, 48 h; in short: as §1
HCT-116 = test: Antiproliferative activity against human HCT116 cells after 48 hrs by MTT assay; format: functional, cell-based; conditions: HCT-116, 48 h; in short: as §1
BPH-1 = test: Antiproliferative activity against human BPH1 cells after 48 hrs by MTT assay; format: cell-based; conditions: BPH-1, 48 h
Homo sapiens [2] = species: Homo sapiens; test: Inhibition of PI3K/Akt in human PC3 cells assessed as reduction in NF-kB dependant MMP9 activation after 48 hrs by gelatin zymographic method; format: cell-based
In short: (§2)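 Gelatin zymography. Subconfluent (70–80%) PC-3 cells in fresh medium incubated 48 h with increasing concentrations. Equal protein from conditioned media run on 7.5% SDS-PAGE containing 0.1% gelatin, 100 V, 3 h, 4 °C. Gels washed in 2% Triton X-100, incubated overnight at 37 °C in Tris-HCl pH 8.0/10 mM CaCl2 buffer, then Coomassie stained. BSA as loading control.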

PC-3 [3] = test: Effect on total AKT protein expression in human PC3 cells at 2.5 to 4.5 uM after 24 hrs by Western blot method; format: ADME, cell-based; conditions: pc-3, 24 h
In short: (§3)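 PC-3 cells exposed to indicated concentrations or DMSO, then lysed. Equal protein amounts analysed by western blotting, with β-actin as loading control. Representative of three independent experiments.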

PC-3 [4] = test: Anti-invasive activity against human PC3 cells assessed as increase in TIMP1 protein expression after 24 hrs by Western blot method; format: functional, cell-based; in short: as §3
[5] = biological target: Serine/threonine-protein kinase mTOR (Homo sapiens) (UniProt P42345); test: Inhibition of mTOR signaling in human PC3 cells assessed as reduction in S6K protein expression at 2.5 to 4.5 uM after 24 hrs by Western blot method; format: cell-based; in short: as §3
PC-3 [6] = test: Induction of apoptosis in human PC3 cells assessed as caspase-3/7 activation by caspase3/7-Glo assay; format: functional, cell-based
In short: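 Cells seeded at 5 × 10^3 per well in 96-well plates for 24 h, then treated. Caspase-3/7 Glo reagent/substrate mix added for 25 min, and luminescence read.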

PC-3 [7] = test: Inhibition of colony formation in human PC3 cells at 2.5 to 4.5 uM after 5 days by crystal violet staining based inverted microscopic assay; format: functional, cell-based
In short: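 Clonogenic assay. PC-3 cells (1 × 10^3 per well) plated, medium replaced after 24 h, then exposed to graded concentrations or DMSO vehicle for 5 days. Colonies stained with crystal violet, counted randomly and imaged at 20×. Three independent experiments.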

[8] = biological target: Serine/threonine-protein kinase mTOR (Homo sapiens) (UniProt P42345); test: Inhibition of mTOR phosphorylation in human PC3 cells at 2.5 to 4.5 uM after 24 hrs by Western blot method; format: cell-based; in short: as §3
PC-3 [9] = test: Anti-invasive activity against human PC3 cells after 48 hrs by Boyden chamber assay; format: functional, cell-based
In short: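 Matrigel (Boyden chamber) invasion kit used per manufacturer. PC-3 cells (1.2 × 10^6 per well) treated with graded concentrations or DMSO vehicle. Invaded cells counted per field and imaged at 20× magnification. Three independent experiments.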

PC-3 [10] = test: Antimetastatic activity against human PC3 cells assessed as increase in E-cadherin protein expression at 2.5 to 4.5 uM after 24 hrs by Western blot method; format: functional, cell-based; in short: as §3
PC-3 [11] = test: Inhibition of VEGF-induced cell scattering in human PC3 cells at 2.5 to 4.5 uM after 24 to 48 hrs by inverted microscopic assay; format: functional, cell-based
In short: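 PC-3 cells seeded at 1000 per well and grown 3–4 days into discrete colonies. Stimulated with VEGF in growth medium with graded concentrations. After overnight (24 h) incubation, individual colonies observed by bright-field/inverted microscopy and photographed. Representative of three experiments.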

PC-3 [12] = test: Effect on total mTOR protein expression in human PC3 cells at 2.5 to 4.5 uM after 24 hrs by Western blot method; format: ADME, cell-based; conditions: pc-3, 24 h; in short: as §3
PC-3 [13] = test: Antimetastatic activity against human PC3 cells assessed as decrease in vimentin protein expression at 2.5 to 4.5 uM after 24 hrs by Western blot method; format: functional, cell-based; in short: as §3
Homo sapiens [14] = species: Homo sapiens; test: Inhibition of PI3K/Akt signaling in human PC3 cells assessed as downregulation of NF-kB expression after 24 hrs by Western blot method; format: cell-based; in short: as §3
PC-3 [15] = test: Induction of mitochondrial membrane potential loss in human PC3 cells after 24 hrs by JC1 staining based fluorescence microscopic method; format: functional, cell-based
In short: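 Treated PC-3 cells (1 × 10^6 per well) washed with cold PBS and stained with JC-1 at 1 μM final for 30 min at 37 °C. Aggregates and monomers assessed by fluorescence microscopy.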

Homo sapiens [16] = species: Homo sapiens; test: Inhibition of PI3K/Akt in human PC3 cells assessed as downregulation of NF-kB dependant MMP2 protein expression at 2.5 to 4.5 uM after 24 hrs by Western blot method; format: cell-based; in short: as §3
Homo sapiens [17] = species: Homo sapiens; test: Inhibition of PI3K/Akt in human PC3 cells assessed as reduction in NF-kB dependant MMP2 activation after 48 hrs by gelatin zymographic method; format: cell-based; in short: as §2
[18] = biological target: RAC-alpha serine/threonine-protein kinase (Homo sapiens) (UniProt P31749); test: Inhibition of AKT phosphorylation in human PC3 cells at 2.5 to 4.5 uM after 24 hrs by Western blot method; format: cell-based; in short: as §3
RAC-alpha serine/threonine-protein kinase (Homo sapiens), sequence (P31749 whole entry): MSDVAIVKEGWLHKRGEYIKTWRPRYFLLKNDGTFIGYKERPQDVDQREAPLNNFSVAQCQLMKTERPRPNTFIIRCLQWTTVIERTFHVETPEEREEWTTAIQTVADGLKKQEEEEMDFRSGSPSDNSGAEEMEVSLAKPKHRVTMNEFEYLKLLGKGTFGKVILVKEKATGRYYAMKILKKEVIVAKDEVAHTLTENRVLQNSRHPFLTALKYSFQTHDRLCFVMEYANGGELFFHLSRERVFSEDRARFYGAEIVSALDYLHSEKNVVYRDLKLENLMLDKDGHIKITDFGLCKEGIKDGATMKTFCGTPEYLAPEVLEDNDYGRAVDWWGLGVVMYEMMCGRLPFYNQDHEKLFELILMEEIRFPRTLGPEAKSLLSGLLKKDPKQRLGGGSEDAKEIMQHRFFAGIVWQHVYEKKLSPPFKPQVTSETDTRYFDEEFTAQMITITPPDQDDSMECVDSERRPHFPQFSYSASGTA

PC-3 [19] = test: Antimigratory activity against human PC3 cells assessed as reduction in wound closure after 48 hrs by inverted microscopic assay; format: functional, cell-based; conditions: in the assay text read “24 hrs” for “48 hrs”
In short: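 Scratch assay. PC-3 cells (5 × 10^5 per well) grown 24 h to a confluent monolayer, then serum-starved 24 h. Monolayer scratched with a pipette tip and washed, then treated in 1.0% serum medium with graded concentrations or DMSO for 24 h. Photographed at 20×. % wound closure = [1 – (area t1/area t0) × 100%].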

PC-3 [20] = test: Inhibition of PI3K/Akt in human PC3 cells assessed as downregulation of NF-kB dependant MMP9 protein expression at 2.5 to 4.5 uM after 24 hrs by Western blot method; format: functional, cell-based; in short: as §3

Compound | IC50 (MCF7) | IC50 (PC-3 [1]) | IC50 (HCT-116) | also measured
COc1cc(/C=C/C(C)=O)ccc1OCc1cn(-c2ccccc2)nn1 | > 100 µM | 78.6 µM | 67.3 µM | –
COc1cc(/C=C/C(C)=O)ccc1OCc1cn(-c2ccccc2O)nn1 | > 100 µM | 59.2 µM | 76.4 µM | –
COc1cc(/C=C/C(C)=O)ccc1OCc1cn(-c2cc(F)cc(Br)c2)nn1 | 65.5 µM | 56.9 µM | 45.4 µM | –
CCOC(=O)c1ccc(-n2cc(COc3ccc(/C=C/C(C)=O)cc3OC)nn2)cc1 | > 100 µM | 59.2 µM | 78.9 µM | –
COc1cc(/C=C/C(C)=O)ccc1OCc1cn(-c2ccc(/N=N/c3ccccc3)cc2)nn1 | 75.9 µM | 42.1 µM | > 100 µM | –
COc1cc(/C=C/C(C)=O)ccc1OCc1cn(-c2ccc(C(F)(F)F)c(C(F)(F)F)c2)nn1 | 87.4 µM | 67.2 µM | 57.8 µM | –
COc1cc(/C=C/C(C)=O)ccc1O [DEHYDROZINGERONE] | 54.6 µM | 43.2 µM | 34.8 µM | –
COc1cc(/C=C/C(C)=O)ccc1OCc1cn(-c2c(Cl)cccc2Cl)nn1 | 26.6 µM | 3.07 µM | 2 µM | IC50 (BPH-1): > 100 µM; inhibition (Homo sapiens [2]): Dose-dependent effect; Activity (PC-3 [3]): Non-Toxic; Activity (PC-3 [4]): Dose-dependent effect; inhibition [5]: Active; Activity (PC-3 [6]): Active; inhibition (PC-3 [7]): Active; inhibition [8]: Active; Activity (PC-3 [9]): Dose-dependent effect; Activity (PC-3 [10]): Active; inhibition (PC-3 [11]): Active; Activity (PC-3 [12]): Non-Toxic; Activity (PC-3 [13]): Active; inhibition (Homo sapiens [14]): Dose-dependent effect; Activity (PC-3 [15]): Dose-dependent effect; inhibition (Homo sapiens [16]): Active; inhibition (Homo sapiens [17]): Dose-dependent effect; inhibition [18]: Active; Activity (PC-3 [19]): Dose-dependent effect; inhibition (PC-3 [20]): Active
COc1cc(/C=C/C(C)=O)ccc1OCc1cn(-c2ccc(C=O)cc2)nn1 | 86.4 µM | 80.7 µM | 76.2 µM | –
COc1cc(/C=C/C(C)=O)ccc1OCc1cn(-c2ccccc2OC)nn1 | 29.1 µM | 2.04 µM | 25.7 µM | –
COc1cc(/C=C/C(C)=O)ccc1OCc1cn(-c2ccc(-c3ccccc3)cc2)nn1 | 65.4 µM | 56.8 µM | 65.2 µM | –
COc1cc(/C=C/C(C)=O)ccc1OCc1cn(-c2ccccc2CO)nn1 | 65.8 µM | 50.3 µM | > 100 µM | –
COc1cc(/C=C/C(C)=O)ccc1OCc1cn(-c2ccc([N+](=O)[O-])cc2)nn1 | > 100 µM | 46.7 µM | 96.3 µM | –
C#CCOc1ccc(/C=C/C(C)=O)cc1OC | 65.4 µM | 40.2 µM | 49.7 µM | –
COc1cc(/C=C/C(C)=O)ccc1OCc1cn(-c2ccc(NC(=O)c3ccccc3)cc2)nn1 | 86.7 µM | 76.8 µM | > 100 µM | –
COc1cc(/C=C/C(C)=O)ccc1OCc1cn(-c2ccc(C)cc2)nn1 | > 100 µM | 58.1 µM | 76.6 µM | –
COc1cc(/C=C/C(C)=O)ccc1OCc1cn(-c2ccccc2Cl)nn1 | 2.19 µM | 48 µM | 39 µM | –
COc1cc(/C=C/C(C)=O)ccc1OCc1cn(-c2c(F)cccc2F)nn1 | 2.03 µM | 24.2 µM | 37.7 µM | –
COc1cccc(-n2cc(COc3ccc(/C=C/C(C)=O)cc3OC)nn2)c1 | 1.8 µM | 31.6 µM | 29.6 µM | –
COc1ccc(-n2cc(COc3ccc(/C=C/C(C)=O)cc3OC)nn2)cc1 | 33.7 µM | 2.01 µM | 21.3 µM | –
